The text below walks through data of ChEMBL document CHEMBL1140756, “Synthesis and antiviral activity of new dimeric inhibitors against HIV-1” (Bioorg Med Chem, 2008).

Some results are limits rather than exact numbers.

In experiment [1] the test system is Human immunodeficiency virus 1. As to the kind of experiment: Antiviral activity against HIV1 K103N/Y181C mutant. It is filed as functional, organism-based. Put shortly: (§1)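 Acute infection of MT-4 cells (1×10^4 per well) with NNRTI-resistant HIV-1 stocks (K103N+Y181C A17, Y181C N119, efavirenz-selected K103R+V179D+P225H) titrated in C8166 cells by syncytia scoring. Compounds were serially diluted from 100 mM DMSO stocks. Virus input gave full cytopathogenicity at day 4, 37 °C. Read-out was protection of viability by MTT, or p24 immunoassay.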

Experiment [2] is described as follows: Selectivity index, ratio of CC50 for human MT4 cells to EC50 for wild type HIV1. It is filed as functional. Summed up:
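CC50 from mock-infected MT-4 cells, read by MTT in parallel with the antiviral test, divided by EC50 for 50% protection from HIV-1 IIIB cytopathogenicity (MTT, day 4 input, 37 °C). Both values are means of at least two separate experiments.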

The test system of experiment [3] is Human immunodeficiency virus 1. As to the kind of experiment: Antiviral activity against efavirenz-resistant HIV1. It is filed as functional, organism-based. Summed up: as §1
The test system of the next experiment is MT4 (Homo sapiens). In words: Cytotoxicity against mock-infected human MT4 cells by MTT assay.
The subject of experiment [4] is Human immunodeficiency virus 1. As to the kind of experiment: Antiviral activity against HIV1 Y181C mutant. It is filed as functional, organism-based. Summed up: as §1
For experiment [5], the system named is Human immunodeficiency virus 1. In words: Antiviral activity against HIV1 HTLV-3B. It is filed as functional, organism-based. Conditions: Human immunodeficiency virus 1, HTLV-3B. Put shortly: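 MT-4 cells (1×10^4 per well) in RPMI 1640 with 10% FCS, exposed to serial compound dilutions (DMSO stocks at 100 mM diluted in medium), then infected with HIV-1 IIIB at an input giving complete cytopathogenicity by day 4. Incubated at 37 °C; viability read by MTT. EC50 = dose giving 50% protection; mean of at least two experiments.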

By EC50 is commonly meant the concentration at which the effect is half-maximal. The low end stands for a more potent agent, the high end for a less potent agent. By CC50 is commonly meant the concentration giving 50% cytotoxicity. Higher therefore signals better tolerance by the cells. On to `CCOCn1c(Cc2ccccc2)c(C(C)C)c(=O)[nH]c1=O` [EMIVIRINE], for which the EC50 in experiment [1] was greater than 100 µM; in experiment [3], 100 µM; in experiment [4], 20 µM; in experiment [5], 0.03 µM. In addition, the “Ratio CC50/EC50” value in experiment [2] is recorded as greater than 3333. Also, the CC50 in the experiment on MT4 (Homo sapiens) was greater than 100 µM.
With `CCc1c(Cc2cc(C)cc(C)c2)n(COCc2cn([C@H]3C[C@H](n4cc(C)c(=O)[nH]c4=O)O[C@@H]3CO)nn2)c(=O)[nH]c1=O`, the EC50 in experiment [1] came to 27 µM; in experiment [3], 26 µM; in experiment [4], 8 µM. Also, the “Ratio CC50/EC50” value in experiment [2] is on record as greater than 1250. This compound had a CC50 in the experiment on MT4 (Homo sapiens) greater than 100 µM.
Regarding `CCc1c(Cc2ccccc2C)n(COCC#CC#CCOCn2c(Cc3ccccc3C)c(CC)c(=O)[nH]c2=O)c(=O)[nH]c1=O`, the EC50 in experiment [1], in experiment [3], in experiment [4] and in experiment [5] was greater than 8 µM each time. The “Ratio CC50/EC50” value in experiment [2] was 1. Besides, the midpoint of cytotoxicity with MT4 (Homo sapiens), the CC50, lay at 8 µM.
Turning to `CC[C@@]12CC[C@H]3C4CCC(=O)C=C4CC[C@@H]3[C@H]1CC[C@]2(O)C#CC#C[C@@]1(O)CC[C@@H]2[C@H]3CCC4=CC(=O)CCC4[C@@H]3CC[C@]21CC` (some centres undefined), the EC50 in experiment [1], in experiment [3], in experiment [4] and in experiment [5] was greater than 28 µM each time. In experiment [2], the “Ratio CC50/EC50” value is given as 1. For the same compound, the CC50 in the experiment on MT4 (Homo sapiens) was 28 µM.
On to `C#CCOCn1c(Cc2cc(C)cc(C)c2)c(CC)c(=O)[nH]c1=O`, for which the EC50 in experiment [1] is 1.2 µM; in experiment [3] it was 16 µM; in experiment [4], 0.2 µM; in experiment [5] it was 0.003 µM. Also, the Ratio CC50/EC50 in experiment [2] is greater than 33300. Moreover, the CC50 in the experiment with MT4 (Homo sapiens) was greater than 100 µM.
Regarding `CCc1c(Cc2cc(C)cc(C)c2)n(COCC#Cc2ccc(C#CCOCn3c(Cc4cc(C)cc(C)c4)c(CC)c(=O)[nH]c3=O)cc2)c(=O)[nH]c1=O`, the EC50 in experiment [1] was greater than 85 µM; in experiment [3] it was greater than 85 µM; in experiment [4], greater than 85 µM; in experiment [5] it was 2.8 µM. Also, the “Ratio CC50/EC50” value in experiment [2] came out at 30. The compound also registered a CC50 in the experiment with MT4 (Homo sapiens) of 85 µM.
Turning to `O=C1Nc2ccc(Cl)cc2[C@@](C#CC2CC2)(C(F)(F)F)O1` [EFAVIRENZ], the EC50 in experiment [1] worked out at 0.3 µM; in experiment [4], 0.008 µM. The same compound returned a CC50 with MT4 (Homo sapiens) of 30 µM.
Turning to `CCc1c(Cc2cc(C)cc(C)c2)n(COCc2ccc(I)cc2)c(=O)[nH]c1=O`, the EC50 in experiment [1] amounted to 0.9 µM; in experiment [3] it was 0.8 µM; in experiment [4] it was 0.1 µM; in experiment [5] it was 0.007 µM. Further, in experiment [2], the “Ratio CC50/EC50” value is on record as 2714. This compound also returned a CC50 in the experiment on MT4 (Homo sapiens) of 19 µM.
Take `CCc1c(Cc2cc(C)cc(C)c2)n(COCc2ccc(C#C[C@@]3(O)CC[C@@H]4[C@H]5CCC6=CC(=O)CC[C@H]6[C@@H]5CC[C@]43CC)cc2)c(=O)[nH]c1=O`: the EC50 in experiment [1] was greater than 100 µM; in experiment [3], greater than 100 µM; in experiment [4] it was 2.8 µM; in experiment [5] it was 0.4 µM. In addition, in experiment [2], the “Ratio CC50/EC50” value is greater than 250. In addition, in the experiment on MT4 (Homo sapiens), the cytotoxic concentration (CC50) is greater than 100 µM.
Take `CCc1c(Cc2cc(C)cc(C)c2)n(COCC#CC#CCOCn2c(Cc3cc(C)cc(C)c3)c(CC)c(=O)[nH]c2=O)c(=O)[nH]c1=O`: the EC50 is greater than 9 µM in experiment [1], greater than 9 µM in experiment [3], greater than 9 µM in experiment [4] and 0.5 µM in experiment [5]. Further, in experiment [2], the “Ratio CC50/EC50” value turned out to be 18. The CC50 with MT4 (Homo sapiens) was 9 µM.
Turning to `CCc1c(Cc2cc(C)cc(C)c2)n(COCC#Cc2ccc(I)cc2)c(=O)[nH]c1=O`, the EC50 in experiment [1] was greater than 44 µM; in experiment [3], greater than 44 µM; in experiment [4], 10 µM; in experiment [5], 0.2 µM. Further, the “Ratio CC50/EC50” value in experiment [2] was found to be 220. Further, the CC50 in the experiment on MT4 (Homo sapiens) was determined as 44 µM.
With `CCc1c(Cc2cc(C)cc(C)c2)n(COCC#Cc2ccc(COCn3c(Cc4cc(C)cc(C)c4)c(CC)c(=O)[nH]c3=O)cc2)c(=O)[nH]c1=O`, the EC50 was greater than 16 µM in experiment [1], greater than 16 µM in experiment [3], 4 µM in experiment [4] and 0.3 µM in experiment [5]. Further, the “Ratio CC50/EC50” value in experiment [2] is recorded as 53. The CC50 in the experiment on MT4 (Homo sapiens) was determined as 16 µM.
With `C#CCOCn1c(Cc2ccccc2C)c(CC)c(=O)[nH]c1=O`, the EC50 in experiment [1] was greater than 33 µM; in experiment [3], greater than 33 µM; in experiment [4], greater than 33 µM; in experiment [5], 0.4 µM. In experiment [2], the “Ratio CC50/EC50” value is given as 82. In the experiment on MT4 (Homo sapiens), this compound came in with a CC50 of 33 µM.
